Data as given in ChEMBL document CHEMBL3739273, “Synthesis, biological activity evaluation and molecular docking studies of novel coumarin substituted thiazolyl-3-aryl-pyrazole-4-carbaldehydes” (Bioorg Med Chem Lett, 2015).
Values after ≈ are worked out from the molar mass of the structure shown. Active and inactive are the calls of the source. The calls are words filed in the database; no cut-off is given here.

System: not listed separately
Experiment: Anticancer activity against human DU145 cells assessed as cell viability after 48 hrs by MTT assay
Format: functional, cell-based
Conditions: DU-145, 48 h
In short: (§1)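 MTT cytotoxicity assay in human DU-145 prostate, MCF-7 breast and HeLa cervical cancer cell lines. Doxorubicin was the reference drug.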

| Compound | IC50 |
| --- | --- |
| O=Cc1cn(-c2nc(-c3cc4cc(Cl)ccc4oc3=O)cs2)nc1-c1ccccc1 | > 100 µM |
| COc1cccc2c1C(=O)c1c(O)c3c(c(O)c1C2=O)C[C@@](O)(C(=O)CO)C[C@@H]3O[C@H]1C[C@H](N)[C@H](O)[C@H](C)O1 [DOXORUBICIN] | 2.49 µM |
| COc1cccc2cc(-c3csc(-n4cc(C=O)c(-c5ccc(C)cc5)n4)n3)c(=O)oc12 | 31.4 µM |

System: MCF7
Experiment: Anticancer activity against human MCF7 cells assessed as cell viability after 48 hrs by MTT assay
Format: functional, cell-based
Conditions: MCF7, 48 h
In short: as §1

| Compound | IC50 |
| --- | --- |
| O=Cc1cn(-c2nc(-c3cc4cc(Cl)ccc4oc3=O)cs2)nc1-c1ccccc1 | > 100 µM |
| COc1cccc2cc(-c3csc(-n4cc(C=O)c(-c5ccc(C)cc5)n4)n3)c(=O)oc12 | 42.6 µM |

System: HeLa
Experiment: Anticancer activity against human HeLa cells assessed as cell viability after 48 hrs by MTT assay
Format: functional, cell-based
Conditions: not given
In short: as §1

| Compound | IC50 |
| --- | --- |
| O=Cc1cn(-c2nc(-c3cc4cc(Cl)ccc4oc3=O)cs2)nc1-c1ccccc1 | 12.8 µM |
| COc1cccc2c1C(=O)c1c(O)c3c(c(O)c1C2=O)C[C@@](O)(C(=O)CO)C[C@@H]3O[C@H]1C[C@H](N)[C@H](O)[C@H](C)O1 [DOXORUBICIN] | 3.92 µM |
| COc1cccc2cc(-c3csc(-n4cc(C=O)c(-c5ccc(C)cc5)n4)n3)c(=O)oc12 | 28.2 µM |

System: Staphylococcus aureus
Experiment: Antibacterial activity against methicillin-resistant Staphylococcus aureus NCTC 13616 assessed as growth inhibition at 100 ug/ml after 24 hrs by agar well diffusion method
Format: functional, organism-based
Conditions: not given
In short: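 Agar well diffusion assay with compounds applied to wells at several concentrations, including the 100 level reported here. The zone of inhibition was measured in mm. Gentamycin sulfate was the standard drug.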

| Compound | growth inhibition (GI) |
| --- | --- |
| O=Cc1cn(-c2nc(-c3cc4cc(Cl)ccc4oc3=O)cs2)nc1-c1ccccc1 | inactive |
| COc1cccc2cc(-c3csc(-n4cc(C=O)c(-c5ccc(C)cc5)n4)n3)c(=O)oc12 | inactive |

System: Escherichia coli
Experiment: Antibacterial activity against Escherichia coli ATCC 8739 after 24 hrs by microtiter plate method
Format: functional
Conditions: ATCC 8739, 24 h
In short: (§2)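 Test concentrations reported in µg/mL. Gentamycin sulfate and ampicillin were the reference drugs.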

| Compound | MIC |
| --- | --- |
| O=Cc1cn(-c2nc(-c3cc4cc(Cl)ccc4oc3=O)cs2)nc1-c1ccccc1 | 135 µg/mL (≈ 310 µM) |
| COc1cccc2cc(-c3csc(-n4cc(C=O)c(-c5ccc(C)cc5)n4)n3)c(=O)oc12 | 133 µg/mL (≈ 299 µM) |

System: Klebsiella pneumoniae
Experiment: Antibacterial activity against Klebsiella pneumoniae ATCC 43816 after 24 hrs by microtiter plate method
Format: functional
Conditions: ATCC 43816, 24 h
In short: as §2

| Compound | MIC |
| --- | --- |
| O=Cc1cn(-c2nc(-c3cc4cc(Cl)ccc4oc3=O)cs2)nc1-c1ccccc1 | 129 µg/mL (≈ 297 µM) |
| COc1cccc2cc(-c3csc(-n4cc(C=O)c(-c5ccc(C)cc5)n4)n3)c(=O)oc12 | 150 µg/mL (≈ 338 µM) |

System: Proteus vulgaris
Experiment: Antibacterial activity against Proteus vulgaris ATCC 13315 after 24 hrs by microtiter plate method
Format: functional
Conditions: ATCC 13315, 24 h
In short: as §2

| Compound | MIC |
| --- | --- |
| O=Cc1cn(-c2nc(-c3cc4cc(Cl)ccc4oc3=O)cs2)nc1-c1ccccc1 | 130 µg/mL (≈ 300 µM) |
| COc1cccc2cc(-c3csc(-n4cc(C=O)c(-c5ccc(C)cc5)n4)n3)c(=O)oc12 | 142 µg/mL (≈ 320 µM) |

System: Staphylococcus aureus
Experiment: Antibacterial activity against methicillin-resistant Staphylococcus aureus NCTC 13616 after 24 hrs by microtiter plate method
Format: functional
Conditions: NCTC 13616, 24 h

| Compound | MIC |
| --- | --- |
| O=Cc1cn(-c2nc(-c3cc4cc(Cl)ccc4oc3=O)cs2)nc1-c1ccccc1 | 150 µg/mL (≈ 346 µM) |
| COc1cccc2cc(-c3csc(-n4cc(C=O)c(-c5ccc(C)cc5)n4)n3)c(=O)oc12 | 150 µg/mL (≈ 338 µM) |

System: Bacillus spizizenii
Experiment: Antibacterial activity against Bacillus subtilis ATCC 6633 after 24 hrs by microtiter plate method
Format: functional
Conditions: ATCC 6633, 24 h
In short: as §2

| Compound | MIC |
| --- | --- |
| O=Cc1cn(-c2nc(-c3cc4cc(Cl)ccc4oc3=O)cs2)nc1-c1ccccc1 | 130 µg/mL (≈ 298 µM) |
| COc1cccc2cc(-c3csc(-n4cc(C=O)c(-c5ccc(C)cc5)n4)n3)c(=O)oc12 | 150 µg/mL (≈ 338 µM) |

System: Bacillus cereus
Experiment: Antibacterial activity against Bacillus cereus ATCC 14579 after 24 hrs by microtiter plate method
Format: functional
Conditions: ATCC 14579, 24 h
In short: as §2

| Compound | MIC |
| --- | --- |
| O=Cc1cn(-c2nc(-c3cc4cc(Cl)ccc4oc3=O)cs2)nc1-c1ccccc1 | 139 µg/mL (≈ 319 µM) |
| COc1cccc2cc(-c3csc(-n4cc(C=O)c(-c5ccc(C)cc5)n4)n3)c(=O)oc12 | 136 µg/mL (≈ 307 µM) |

System: Escherichia coli
Experiment: Bactericidal activity against Escherichia coli ATCC 8739 after 24 hrs
Format: functional
Conditions: ATCC 8739, 24 h, read-out: MBC99.9
In short: (§3)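 MBC determined by a standard MBC protocol alongside the MIC, with values in µg/mL. Gentamycin sulfate and ampicillin were the references.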

| Compound | MBC |
| --- | --- |
| O=Cc1cn(-c2nc(-c3cc4cc(Cl)ccc4oc3=O)cs2)nc1-c1ccccc1 | 265 µg/mL (≈ 611 µM) |
| COc1cccc2cc(-c3csc(-n4cc(C=O)c(-c5ccc(C)cc5)n4)n3)c(=O)oc12 | 260 µg/mL (≈ 586 µM) |

System: Klebsiella pneumoniae
Experiment: Bactericidal activity against Klebsiella pneumoniae ATCC 43816 after 24 hrs
Format: functional
Conditions: ATCC 43816, 24 h, read-out: MBC99.9
In short: as §3

| Compound | MBC |
| --- | --- |
| O=Cc1cn(-c2nc(-c3cc4cc(Cl)ccc4oc3=O)cs2)nc1-c1ccccc1 | 190 µg/mL (≈ 438 µM) |
| COc1cccc2cc(-c3csc(-n4cc(C=O)c(-c5ccc(C)cc5)n4)n3)c(=O)oc12 | 300 µg/mL (≈ 676 µM) |

System: Proteus vulgaris
Experiment: Bactericidal activity against Proteus vulgaris ATCC 13315 after 24 hrs
Format: functional
Conditions: ATCC 13315, 24 h, read-out: MBC99.9
In short: as §3

| Compound | MBC |
| --- | --- |
| O=Cc1cn(-c2nc(-c3cc4cc(Cl)ccc4oc3=O)cs2)nc1-c1ccccc1 | 260 µg/mL (≈ 599 µM) |
| COc1cccc2cc(-c3csc(-n4cc(C=O)c(-c5ccc(C)cc5)n4)n3)c(=O)oc12 | 285 µg/mL (≈ 643 µM) |

System: Staphylococcus aureus
Experiment: Bactericidal activity against methicillin-resistant Staphylococcus aureus NCTC 13616 after 24 hrs
Format: functional
Conditions: NCTC 13616, 24 h, read-out: MBC99.9
In short: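 MBC determined by a standard MBC protocol run alongside the MIC determination. Gentamycin sulfate and ampicillin served as reference drugs.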

| Compound | MBC |
| --- | --- |
| O=Cc1cn(-c2nc(-c3cc4cc(Cl)ccc4oc3=O)cs2)nc1-c1ccccc1 | 300 µg/mL (≈ 691 µM) |
| COc1cccc2cc(-c3csc(-n4cc(C=O)c(-c5ccc(C)cc5)n4)n3)c(=O)oc12 | 300 µg/mL (≈ 676 µM) |

System: Bacillus spizizenii
Experiment: Bactericidal activity against Bacillus subtilis ATCC 6633 after 24 hrs
Format: functional
Conditions: ATCC 6633, 24 h, read-out: MBC99.9
In short: as §3

| Compound | MBC |
| --- | --- |
| O=Cc1cn(-c2nc(-c3cc4cc(Cl)ccc4oc3=O)cs2)nc1-c1ccccc1 | 190 µg/mL (≈ 438 µM) |
| COc1cccc2cc(-c3csc(-n4cc(C=O)c(-c5ccc(C)cc5)n4)n3)c(=O)oc12 | 300 µg/mL (≈ 676 µM) |

System: Bacillus cereus
Experiment: Bactericidal activity against Bacillus cereus ATCC 14579 after 24 hrs
Format: functional
Conditions: ATCC 14579, 24 h, read-out: MBC99.9
In short: as §3

| Compound | MBC |
| --- | --- |
| O=Cc1cn(-c2nc(-c3cc4cc(Cl)ccc4oc3=O)cs2)nc1-c1ccccc1 | 275 µg/mL (≈ 634 µM) |
| COc1cccc2cc(-c3csc(-n4cc(C=O)c(-c5ccc(C)cc5)n4)n3)c(=O)oc12 | 275 µg/mL (≈ 620 µM) |

Target: T1, Cytochrome P450 2A6 (Homo sapiens, UniProt P11509)
T1 sequence (P11509 whole entry): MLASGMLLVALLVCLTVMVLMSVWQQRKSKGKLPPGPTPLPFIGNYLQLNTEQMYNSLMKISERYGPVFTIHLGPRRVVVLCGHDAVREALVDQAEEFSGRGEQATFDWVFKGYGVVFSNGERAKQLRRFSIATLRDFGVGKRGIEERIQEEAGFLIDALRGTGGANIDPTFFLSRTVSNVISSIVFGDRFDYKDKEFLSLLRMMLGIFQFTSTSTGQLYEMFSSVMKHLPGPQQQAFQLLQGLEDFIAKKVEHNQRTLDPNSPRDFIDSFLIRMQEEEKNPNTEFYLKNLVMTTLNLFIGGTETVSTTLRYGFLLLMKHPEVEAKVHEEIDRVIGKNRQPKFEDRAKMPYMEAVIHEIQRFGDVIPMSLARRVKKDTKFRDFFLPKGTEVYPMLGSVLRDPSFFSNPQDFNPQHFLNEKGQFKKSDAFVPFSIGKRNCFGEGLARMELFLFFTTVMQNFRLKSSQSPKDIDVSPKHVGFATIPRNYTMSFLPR
Experiment: Inhibition of human microsomal CYP2A6
Format: ADME
Conditions: not given

| Compound | Ki |
| --- | --- |
| O=Cc1cn(-c2nc(-c3cc4cc(Cl)ccc4oc3=O)cs2)nc1-c1ccccc1 | 0.00258 µM |
| COc1cccc2cc(-c3csc(-n4cc(C=O)c(-c5ccc(C)cc5)n4)n3)c(=O)oc12 | 0.00193 µM |
